Test results: ChEMBL document CHEMBL1135429, “Arylaminoethyl amides as novel non-covalent cathepsin K inhibitors” (J Med Chem, 2002)
pIC50, pKi: −log10 of the molar value.

Assays:
[1] = target: Cathepsin S (Homo sapiens, UniProt P25774); assay: Inhibition of recombinant human cathepsin S in a fluorescence assay
In short: (§1)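 Each recombinant human enzyme (cathepsin K, L or S) was assayed separately. IC50 values are the mean of two independent experiments, each performed in duplicate.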

[2] = target: Procathepsin L (Homo sapiens, UniProt P07711); assay: Inhibition of recombinant human cathepsin L in a fluorescence assay.; in short: as §1
Chain of Procathepsin L (P07711 whole entry): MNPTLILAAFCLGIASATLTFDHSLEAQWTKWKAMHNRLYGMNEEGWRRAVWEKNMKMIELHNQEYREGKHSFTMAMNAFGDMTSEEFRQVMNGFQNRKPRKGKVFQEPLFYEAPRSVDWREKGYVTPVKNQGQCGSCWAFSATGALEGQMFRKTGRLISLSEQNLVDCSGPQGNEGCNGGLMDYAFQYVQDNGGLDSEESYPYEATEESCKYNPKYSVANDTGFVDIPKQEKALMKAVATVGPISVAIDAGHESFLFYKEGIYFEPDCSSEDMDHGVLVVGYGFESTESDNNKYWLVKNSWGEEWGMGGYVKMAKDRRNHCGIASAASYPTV

[3] = target: T1, Cathepsin K (Homo sapiens, UniProt P43235); assay: Inhibition of recombinant human cathepsin K in fluorescence assay; in short: as §1
T1 sequence (P43235 whole entry): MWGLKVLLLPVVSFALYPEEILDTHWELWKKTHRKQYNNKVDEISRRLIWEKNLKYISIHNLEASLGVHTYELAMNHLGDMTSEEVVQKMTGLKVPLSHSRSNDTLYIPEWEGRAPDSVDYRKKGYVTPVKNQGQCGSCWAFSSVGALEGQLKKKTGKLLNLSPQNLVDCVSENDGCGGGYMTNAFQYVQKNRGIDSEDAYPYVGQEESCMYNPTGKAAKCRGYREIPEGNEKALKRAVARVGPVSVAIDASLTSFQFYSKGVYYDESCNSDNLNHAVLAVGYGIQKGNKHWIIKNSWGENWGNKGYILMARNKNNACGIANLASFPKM

[4] = target: Cathepsin K (Oryctolagus cuniculus); assay: Eq. constant (Ki) for inhibition of Cathepsin K was determined by progress curves, following hydrolysis of Z-Phe-Arg- Amc in the absence and presence of compound

Chain of Cathepsin S (P25774 whole entry): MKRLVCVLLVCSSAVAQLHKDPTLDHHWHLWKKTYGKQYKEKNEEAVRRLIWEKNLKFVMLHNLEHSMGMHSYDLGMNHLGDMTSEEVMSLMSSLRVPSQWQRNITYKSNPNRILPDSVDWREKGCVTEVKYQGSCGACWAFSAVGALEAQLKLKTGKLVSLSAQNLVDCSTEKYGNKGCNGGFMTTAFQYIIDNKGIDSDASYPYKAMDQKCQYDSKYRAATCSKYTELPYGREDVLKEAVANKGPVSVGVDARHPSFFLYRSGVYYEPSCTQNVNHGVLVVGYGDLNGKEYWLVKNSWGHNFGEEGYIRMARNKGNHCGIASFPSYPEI

SMILES | pIC50 [1] | pIC50 [2] | pIC50 [3] | pKi [4]
COc1ccc(NCCNC(=O)[C@H](CC(C)C)NC(=O)c2ncn(-c3ccccc3Cl)n2)cc1 | 5.72 | 5.64 | 8.22 | 
COc1ccc(NCCNC(=O)[C@H](CC(C)C)NC(=O)c2ccc(OCc3ccccc3)cc2)cc1 | 5.02 | < 5.00 | 8.22 | 7.82
CCCc1ccc(C(=O)N[C@@H](CC(C)C)C(=O)NCCNc2ccc(OC)cc2)cc1 | 5.92 | > 7.52 | > 8.52 | 
COc1ccc(NCCNC(=O)[C@H](CC(C)C)NC(=O)c2ncn(-c3cccc(Cl)c3Cl)n2)cc1 | 6.72 | < 5.00 | 8.05 | 7.96

More lines, now with the values ahead:

pIC50 [1] | pIC50 [2] | pIC50 [3] | pKi [4] | SMILES
5.24 | 7.30 | > 8.52 |  | COc1ccc(NCCNC(=O)[C@H](CC(C)C)NC(=O)c2ccc(C(C)C)cc2)cc1
5.14 | 5.82 | > 8.52 |  | COc1ccc(NCCNC(=O)[C@H](CC(C)C)NC(=O)c2ccc(C(C)C)cn2)cc1
